Reference: ChEMBL document CHEMBL3352166, “Structure-guided design and development of novel benzimidazole class of compounds targeting DNA gyraseB enzyme of Staphylococcus aureus” (Bioorg Med Chem, 2014)
Values after ≈ are worked out from the molar mass of the structure shown.

Legend:
DNA gyrase subunit B = DNA gyrase subunit B (Staphylococcus aureus, UniProt P0A0K8); assay: Inhibition of Staphylococcus aureus DNA gyrase B ATPase activity
Staphylococcus aureus [1] = assay: Antimicrobial activity against methicillin-resistant Staphylococcus aureus MTCC 96 after 16 to 24 hrs by agar dilution method; format: functional
In short: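 Agar dilution per CLSI guidelines on Mueller-Hinton agar. Overnight colonies suspended to about 10^6 cfu/mL, and 1 mL added to 19 mL medium. Stocks in 0.9% saline, tested over about 10 doubling dilutions from 100 µM to 0.1 µM. Plates incubated at 35 °C in ambient air for 16-20 h. MIC taken as the lowest concentration preventing visible growth.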

Staphylococcus aureus [2] = assay: Antimicrobial activity against Staphylococcus aureus MTCC 3160 after 16 to 24 hrs by agar dilution method; format: functional
In short: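 MIC by agar dilution per CLSI on Mueller-Hinton agar. Overnight colonies were suspended to about 10^6 cfu/mL, and 1 mL was added to 19 mL medium. Compounds were made up in 0.9% saline and tested over about 10 doubling dilutions, 100 µM to 0.1 µM. Plates ran 16-20 h at 35 °C in ambient air. MIC was the lowest concentration preventing visible growth.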

[3] = Cytotoxicity against human HEK293 cells assessed as reduction in cell viability at 100 uM after 72 hrs by MTT assay; format: cell-based; conditions: read-out: INH
In short: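 HEK-293 cells were seeded at 5000 per well and left 24 h, then washed. They were exposed to 100 µM in RPMI + 5% FBS + 1% penicillin/streptomycin, with final DMSO ≤0.5%, for 72 h at 37 °C in 5% CO2. DMSO-treated cultures served as controls. Viability was read by MTT at 570 nm, in triplicate, as percentage inhibition.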

DNA gyrase = DNA gyrase (Staphylococcus aureus, UniProt P0A0K8+P20831); assay: Inhibition of Staphylococcus aureus DNA gyrase-mediated supercoiling of relaxed DNA using pBR 322 as substrate by agarose gel electrophoresis analysis; format: protein-complex assay
Sequence of DNA gyrase (P0A0K8 whole entry): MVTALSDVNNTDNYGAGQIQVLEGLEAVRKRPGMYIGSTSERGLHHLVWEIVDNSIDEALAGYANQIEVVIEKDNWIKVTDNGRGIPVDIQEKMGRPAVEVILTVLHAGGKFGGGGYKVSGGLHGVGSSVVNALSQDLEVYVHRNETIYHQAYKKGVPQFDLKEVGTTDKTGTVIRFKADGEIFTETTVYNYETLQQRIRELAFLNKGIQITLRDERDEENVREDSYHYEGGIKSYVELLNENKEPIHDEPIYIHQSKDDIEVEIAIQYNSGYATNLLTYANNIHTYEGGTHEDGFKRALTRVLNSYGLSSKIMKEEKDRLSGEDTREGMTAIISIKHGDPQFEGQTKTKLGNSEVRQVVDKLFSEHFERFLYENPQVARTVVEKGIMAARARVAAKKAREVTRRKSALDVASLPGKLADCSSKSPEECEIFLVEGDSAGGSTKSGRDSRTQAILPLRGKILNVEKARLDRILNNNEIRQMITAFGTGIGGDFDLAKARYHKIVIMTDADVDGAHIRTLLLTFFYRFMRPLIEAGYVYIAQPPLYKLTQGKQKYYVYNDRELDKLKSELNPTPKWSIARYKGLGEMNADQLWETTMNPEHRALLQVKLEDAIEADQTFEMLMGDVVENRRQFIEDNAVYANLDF
Sequence of DNA gyrase (P20831 whole entry): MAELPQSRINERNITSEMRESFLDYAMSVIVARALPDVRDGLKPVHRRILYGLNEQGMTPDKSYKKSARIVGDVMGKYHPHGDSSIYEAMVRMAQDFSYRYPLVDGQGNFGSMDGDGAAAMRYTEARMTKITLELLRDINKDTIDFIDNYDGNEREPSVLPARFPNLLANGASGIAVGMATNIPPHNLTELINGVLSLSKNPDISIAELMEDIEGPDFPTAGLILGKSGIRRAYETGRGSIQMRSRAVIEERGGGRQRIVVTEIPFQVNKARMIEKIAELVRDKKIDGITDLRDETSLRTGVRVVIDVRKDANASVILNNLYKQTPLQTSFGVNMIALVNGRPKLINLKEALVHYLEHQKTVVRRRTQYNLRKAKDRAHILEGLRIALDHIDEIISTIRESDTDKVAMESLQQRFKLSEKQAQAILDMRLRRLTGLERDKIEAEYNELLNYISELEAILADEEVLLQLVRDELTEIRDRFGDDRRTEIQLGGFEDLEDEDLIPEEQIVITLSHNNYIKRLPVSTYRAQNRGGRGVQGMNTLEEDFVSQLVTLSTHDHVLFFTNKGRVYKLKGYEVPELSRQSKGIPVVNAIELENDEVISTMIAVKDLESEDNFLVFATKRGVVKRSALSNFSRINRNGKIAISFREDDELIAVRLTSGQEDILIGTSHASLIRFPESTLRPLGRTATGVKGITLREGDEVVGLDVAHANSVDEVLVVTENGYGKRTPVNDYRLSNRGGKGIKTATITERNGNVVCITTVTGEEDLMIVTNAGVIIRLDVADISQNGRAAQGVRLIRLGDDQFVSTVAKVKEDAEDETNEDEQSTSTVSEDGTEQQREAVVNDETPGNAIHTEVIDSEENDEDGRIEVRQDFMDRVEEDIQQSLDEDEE

Staphylococcus aureus [4] = assay: Inhibition of biofilm formation in methicillin-resistant Staphylococcus aureus MTCC 96 after 24 hr incubation by tissue culture plate method; conditions: MTCC 96, 24 h
Staphylococcus aureus [5] = assay: Antimicrobial activity against Staphylococcus aureus infected in CD1 mouse assessed as animal protection at 10 mg/kg, iv treated 4 hrs after infection measured 24 hrs post infection; format: functional
In short: (§1)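 Female CD-1 mice (20–25 g, ten per group) were infected intraperitoneally with 3 × 10^7 cfu/mouse, slightly above LD100. Test compound was given iv at 5, 10 or 25 mg/kg at infection and 4 h post infection. Vancomycin at 5 mg/kg served as comparator. Survival was scored 24 h post infection.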

Danio rerio [6] = organism: Danio rerio; assay: Cardiotoxicity in zebra fish assessed as change in heart rate up to 30 uM; format: toxicity, organism-based; conditions: zebrafish, in vivo
In short: (§2)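 Zebrafish larvae at 3 dpf were dosed in 24-well plates, 5 embryos per well, in 0.1% DMSO vehicle at 1–30 µM for 4 h at 28 °C. Terfenadine 20 µM was the positive control. Atrial and ventricular beats were watched by light microscopy, timing 30 beats and averaging 5 embryos per well. Results are mean ± SEM, with significance versus control.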

Danio rerio [7] = organism: Danio rerio; assay: Cardiotoxicity in zebra fish assessed as AV ratio up to 30 uM; format: organism-based; conditions: zebrafish, in vivo; in short: as §2
Staphylococcus aureus [8] = assay: Antimicrobial activity against Staphylococcus aureus infected in CD1 mouse assessed as animal protection at 5 mg/kg, iv treated 4 hrs after infection measured 24 hrs post infection; format: functional; in short: as §1
Staphylococcus aureus [9] = assay: Antimicrobial activity against Staphylococcus aureus infected in CD1 mouse assessed as animal protection at 25 mg/kg, iv treated 4 hrs after infection measured 24 hrs post infection

Sequence of DNA gyrase subunit B (P0A0K8 whole entry): as the sequence (P0A0K8 whole entry) above

| SMILES | IC50 (DNA gyrase subunit B) | MIC (Staphylococcus aureus [1]) | MIC (Staphylococcus aureus [2]) | cytotoxicity at 72 h, 100 µM [3] | IC50 (DNA gyrase) | IC50 (Staphylococcus aureus [4]) | Activity (Staphylococcus aureus [5]) | Activity (Danio rerio [6]) | Activity (Danio rerio [7]) | Activity (Staphylococcus aureus [8]) | Activity (Staphylococcus aureus [9]) |
| --- | --- | --- | --- | --- | --- | --- | --- | --- | --- | --- | --- |
| COC(=O)CCCC(=O)Nc1ccc(-c2nc3cc(OC)ccc3[nH]2)cc1 | 21.3 µM | 34 µM (≈ 12.5 µg/mL) | 68 µM (≈ 25 µg/mL) | 50.5% | 12.5 µM | 63.9 µM |  |  |  |  |  |
| O=C(O)CCC(=O)Nc1ccc(-c2nc3cccnc3[nH]2)cc1 | 9.23 µM | 10.1 µM (≈ 3.12 µg/mL) | 20.1 µM (≈ 6.25 µg/mL) | 31.1% | 3.13 µM | 29.4 µM |  |  |  |  |  |
| O=C(O)CCCC(=O)Nc1ccc(-c2nc3cc(F)ccc3[nH]2)cc1 | 1.32 µM | 9.15 µM (≈ 3.12 µg/mL) | 4.57 µM (≈ 1.56 µg/mL) | 7.59% | 1.13 µM | 9.63 µM | 80% | Non-toxic | Non-toxic | 60% | 100% |
| COc1ccc2[nH]c(-c3ccc(NC(=O)CCCCC(=O)O)cc3)nc2c1 | 22.9 µM | 34.1 µM (≈ 12.5 µg/mL) | 68 µM (≈ 25 µg/mL) | 29.4% | 12.5 µM | 71.1 µM |  |  |  |  |  |
| COC(=O)CCCC(=O)Nc1ccc(-c2nc3ccccc3[nH]2)cc1 | 36.3 µM | 148 µM (≈ 50 µg/mL) | 148 µM (≈ 50 µg/mL) | 9.7% | 25 µM | > 100 µM |  |  |  |  |  |
| O=C(O)COCC(=O)Nc1ccc(-c2nc3cc(F)ccc3[nH]2)cc1 | 6.12 µM | 9.1 µM (≈ 3.12 µg/mL) | 9.1 µM (≈ 3.12 µg/mL) | 14.5% | 2.9 µM | 19.6 µM |  |  |  |  |  |
| O=C(O)CC(=O)Nc1ccc(-c2nc3cccnc3[nH]2)cc1 | 21.8 µM | 42.2 µM (≈ 12.5 µg/mL) | 42.2 µM (≈ 12.5 µg/mL) | 27.2% | 8.9 µM | 71.9 µM |  |  |  |  |  |
| O=C(O)CCCCC(=O)Nc1ccc(-c2nc3cc([N+](=O)[O-])ccc3[nH]2)cc1 | 9.82 µM | 32.6 µM (≈ 12.5 µg/mL) | 32.6 µM (≈ 12.5 µg/mL) | 31.7% | 6.09 µM | 44.2 µM |  |  |  |  |  |
| O=C(O)COCC(=O)Nc1ccc(-c2nc3ccccc3[nH]2)cc1 | 6.01 µM | 46.9 µM (≈ 15.3 µg/mL) | 38.4 µM (≈ 12.5 µg/mL) | 40% | 4.81 µM | 68.8 µM |  |  |  |  |  |
